Measurements pooled from the literature.
Lines come from different studies, so protocols differ.
Target: Protein kinase C zeta type (PRKCZ, Homo sapiens, UniProt Q05513)

Structure (SMILES)	observed	mode	technique	tested at	endpoint	value
COc1cc(-c2cc(-c3ccc(N4CCNCC4)cc3)cnc2C)cc(OC)c1OC	enzyme activity	inhibitor		0.1 µM	inhibition	5%
O=C1NC(=O)c2cc(Nc3ccc(F)cc3)c(Nc3ccc(F)cc3)cc21	cell-free assay			0.5 µM	remaining signal	100%
CN(c1ncccc1CNc1nc(Nc2ccc3c(c2)CC(=O)N3)ncc1C(F)(F)F)S(C)(=O)=O	enzyme activity	inhibitor		1 µM	inhibition	0%
CC/C(=N\NC(=O)NCc1cccc(O)c1)c1ccc(O)c(C)c1O	enzyme activity	inhibitor		0.1 µM	inhibition	11%
Cn1c2c(Cl)c(Cl)ccc2c2cn[nH]c(=O)c21	thermal stability		DSF	10 µM	ΔTm	0 °C
COc1cc(Nc2cnc(C#N)c(O[C@H](C)CN(C)C)n2)ncc1-c1cnn(C)c1	enzyme activity	inhibitor	radiometric	1 µM	remaining activity	121%
Cn1c2c(c3ccc(Cl)c(Cl)c31)C(C#N)C1(CCCC1)NC2=O (centres unmarked)	thermal stability		DSF	10 µM	ΔTm	-0.2 °C
Cc1sc(C(=O)NC2COC2)cc1-n1cc(NC(=O)Nc2c(F)cccc2Cl)cn1	enzyme activity	inhibitor		10 µM	remaining activity	104%
C[C@@H](N)[C@H]1CC[C@H](C(=O)Nc2ccncc2)CC1	enzyme activity	inhibitor	TR-FRET	10 µM	inhibition	7.4%
Cn1c2c(Cl)c(Cl)ccc2c2cc(N)[nH]c(=O)c21	thermal stability		DSF	10 µM	ΔTm	0.1 °C
Nc1nc(Nc2ccccc2)sc1C(=O)c1c(F)cccc1F	enzyme activity	inhibitor		10 µM	remaining activity	83%
COc1cc2ncnc(Nc3ccc(Oc4ccccc4)cc3C)c2cc1OC	enzyme activity	inhibitor		1 µM	inhibition	3%
CCC1(CC)NC(=O)c2c(c3ccc(Cl)c(Cl)c3n2C)C1C#N (centres unmarked)	thermal stability		DSF	10 µM	ΔTm	-0.4 °C
CC(C)(C)c1nc(-c2cccc(NS(=O)(=O)c3c(F)cccc3F)c2F)c(-c2ccnc(N)n2)s1	enzyme activity	inhibitor	radiometric	1 µM	remaining activity	109%
Cn1c2c(Cl)c(Cl)ccc2c2cc[nH]c(=O)c21	thermal stability		DSF	10 µM	ΔTm	0.4 °C
FC(F)c1nc2ccccc2n1-c1nc(N2CCOCC2)nc(N2CCOCC2)n1	enzyme activity	inhibitor		10 µM	remaining activity	87%
Cc1ccc(Nc2nccc(N(C)c3ccc4c(C)n(C)nc4c3)n2)cc1S(N)(=O)=O	enzyme activity	inhibitor		0.3 µM	inhibition	-3%
Nc1nc(NC2CCCCC2)sc1C(=O)c1ccccc1	enzyme activity	inhibitor		10 µM	remaining activity	83%
N#CCCc1ccc2c(c1)-c1[nH]c3ccc([N+](=O)[O-])cc3c1CC(=O)N2	cell-free assay			0.5 µM	remaining signal	83.4%
COc1cc(/C=C/C(=O)CC(=O)/C=C/c2ccc(O)c(OC)c2)ccc1O	enzyme activity	inhibitor		1 µM	activity vs control	94%
Cc1ccc(C(=O)NCc2ccsc2)cc1C#Cc1cn(C(C)C)c2ncnc(N)c12	enzyme activity	inhibitor		1 µM	activity vs control	111%
c1ccc(CNc2nc(N3CCOc4ccccc43)nc3c2CCCC3)cc1	target engagement in cells	inhibitor	chemoproteomics	20 mM	inhibition	17.3%
CNC(=O)c1cc(Oc2ccc(NC(=O)Nc3ccc(Cl)c(C(F)(F)F)c3)cc2)ccn1	enzyme activity	inhibitor		10 µM	inhibition	-5%
Cn1c(=O)n(-c2ccc(C(C)(C)C#N)cc2)c2c3cc(-c4cnc5ccccc5c4)ccc3ncc21	enzyme activity	inhibitor		10 µM	remaining activity	123%
Cc1cnc(NC2CCOCC2)nc1-n1cnc(C(=O)NC(CN)c2cc(F)cc(Cl)c2)c1 (centres unmarked)	enzyme activity	inhibitor	radiometric	1 µM	remaining activity	106%
Cc1ccc(NC(=O)c2ccc(C)c(C(F)(F)F)c2)cc1C#Cc1nn(C2CCC(O)CC2)c2ncnc(N)c12 (centres unmarked)	cell-free assay			10 µM	remaining signal	99%
